Many of the other results were omitted from the sample, so hits are more common in it than they were.
T cell modulator: modulators of CD8 T cell-vesicle binding, primary screen, mouse 2C CD8+ T cells, flow cytometry; 2C CD8+ T cell-vesicle binding; hits give low values; response (vesicle binding), % at 7 µM; 330,000 compounds, 0.068% hits;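 active = response, share of CD8 T cells binding vesicles, and their 90th percentile fluorescence all below set limits, cut at about 80% in these data, passing the limit was not always enough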;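 note: values below 100% mean blocked vesicle binding to the CD8+ T cells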
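Test system: purified 2C TCR transgenic mouse naive CD8+ T cells. Probe or stimulus: QL9-peptide-loaded Drosophila micro-vesicles bearing Ld, ICAM-1 and B7-1. Incubation: binding step 1.5 h, 37 °C, antibody labelling 20 min, ice. Measured by: flow cytometry of vesicle-bound cells.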
Glyco luc inh: increase of ERlucT glycosylation luciferase signal, primary screen, N-linked glycosylation inhibitor project, D54 ERlucT cells, luminescence, set 2. D54 ERlucT glycosylation luciferase reporter, 24 h; percent of 100 nM tunicamycin response. 360,000 compounds, 0.23% hits. reporter increase, % at 12.5 µM;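 active = mean luciferase reporter signal, scaled so untreated is 0 and the glycosylation-blocking control 100, at or above a set limit in every replicate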;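 note: luciferase carries N-glycosylation sites so blocking glycosylation raises the light; 0% = median of neutral control wells and 100% = median of 100 nM tunicamycin wells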
ALR H2O2 inh: inhibitors of human ALR sulfhydryl oxidase, primary screen, biochemical, H2O2 detection, HRP-luminol luminescence, single point. 290,000 compounds, 3.8% hits. AID 485317, 2010. inhibition, % (concentration not given with the values). purified ALR, DTT oxidation. FAD-linked sulfhydryl oxidase ALR (Homo sapiens), P55789;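 active = mean replicate inhibition above about 79%, with every replicate also reaching it, limit read from the data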
Target sequence (P55789 whole entry, looked up): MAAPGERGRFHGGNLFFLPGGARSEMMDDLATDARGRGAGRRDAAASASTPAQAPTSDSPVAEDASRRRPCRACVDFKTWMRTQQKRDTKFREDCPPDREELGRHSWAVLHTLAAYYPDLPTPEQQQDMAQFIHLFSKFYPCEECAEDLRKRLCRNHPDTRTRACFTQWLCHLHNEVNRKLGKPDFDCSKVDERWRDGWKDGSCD
Active calls of the source: *.

Cc1cccnc1Nc1nc(-c2ccccn2)cs1 was read as T cell modulator 511.9, Glyco luc inh -13.9 and ALR H2O2 inh 4.8.
For Cc1cc(C(=O)Nc2ccc(Cl)c(S(=O)(=O)N3CCOCC3)c2)c2ccccc2n1 the results were T cell modulator 316.5 and Glyco luc inh -1.5.
N#Cc1c(NC(=O)c2cnccn2)sc2c1CCCC2 was read as T cell modulator 289.3, Glyco luc inh 17.8 and ALR H2O2 inh 98.3*.
CCC1C(=O)N=C(SCC(=O)NC2CCCCC2)NC1=O (stereo not given) was read as T cell modulator 187.5, Glyco luc inh 3.0 and ALR H2O2 inh 57.0.
Screening Cc1nc2ccccc2n1CCc1nc2c3ccccc3nc(=S)n2[nH]1 returned T cell modulator 504.9, Glyco luc inh 0.9 and ALR H2O2 inh 91.6*.
`CCOC(=O)/C=C(\C)Sc1cc(O)c2ccccc2c1O` gave Glyco luc inh 5.3.
For COc1ccccc1CNC(=O)c1cccc(N(C)C)c1 the results were T cell modulator 201.0, Glyco luc inh -1.4 and ALR H2O2 inh 42.4.
Clc1ccc(CSc2ccc(-c3ccco3)nn2)cc1 was read as T cell modulator 289.5, Glyco luc inh 3.0 and ALR H2O2 inh 41.3.
`CC1(C)CC(=O)C(=Cc2cn(CCC#N)nc2-c2ccc(F)cc2)C(=O)C1` gave T cell modulator 165.8, Glyco luc inh 1.5 and ALR H2O2 inh 95.2*.
Screening COc1ccc(C(=O)CSc2nn3c(=O)c(C(C)(C)C)nnc3s2)cc1 returned T cell modulator 161.7, Glyco luc inh 33.9* and ALR H2O2 inh 97.4*.
`CC(=O)N1CCN=C1SCc1ccccc1` gave T cell modulator inactive, Glyco luc inh 2.6 and ALR H2O2 inh 2.9.
For Cn1c(NCCc2ccncc2)nc2cc(-c3ccsc3)sc2c1=O the results were Glyco luc inh -3.3.
Screening COc1ccc(CN2CCC2(C)C(=O)Nc2cnc3ccccc3c2)c2ccccc12 (stereo not given) returned Glyco luc inh -8.0.
CCN(CC(=O)Nc1c(F)cccc1F)C(=O)CNC(=O)COc1ccccc1 was read as T cell modulator 317.3, Glyco luc inh 1.2 and ALR H2O2 inh -0.5.
For COCCNC(=S)N(CCc1c(C)[nH]c2ccccc12)Cc1ccco1 the results were T cell modulator 363.4, Glyco luc inh -1.2 and ALR H2O2 inh 87.1*.
For CCOc1cc(C=NNC(=O)N(c2ccccc2)c2ccccc2)ccc1O the results were Glyco luc inh 9.4.
Screening CCOC(=O)c1c(N2C(=O)Nc3ccccc3N2O)sc2c1CCCC2 returned T cell modulator 119.9, Glyco luc inh 0.3 and ALR H2O2 inh 92.5*.
CC1(C(=O)NS(=O)(=O)c2cccc(F)c2)CCN1C(=O)c1cccc(F)c1 (stereo not given) was read as Glyco luc inh 1.1.
Cc1nc2cc(CO)ccc2n1C was read as T cell modulator 223.5, Glyco luc inh 1.3 and ALR H2O2 inh -1.7.
COc1ccc(/C=C/C(=O)NC(=S)NNC(=O)c2c(-c3ccccc3)noc2C)cc1 was read as T cell modulator 239.3, Glyco luc inh 1.0 and ALR H2O2 inh -2.1.
Screening CCC(c1nnnn1Cc1ccccc1)N1CCN(c2ccc(OC)cc2)CC1 (stereo not given) returned T cell modulator 356.5, Glyco luc inh -2.9 and ALR H2O2 inh 96.1*.
`CCc1ccc(CCC(=O)Nc2sc3c(c2C#N)CCCC3)o1` gave T cell modulator 382.2, Glyco luc inh 22.7 and ALR H2O2 inh -0.3.
For CC(=O)C1=C(O)C(=O)N(c2ccc(F)cc2)C1c1ccc(C)cc1 (stereo not given) the results were T cell modulator 216.2, Glyco luc inh -0.4 and ALR H2O2 inh 0.5.
`COc1ccc(-c2ccc(-c3nc4ccc(C)cn4c3NC3CCCCC3)cc2OC)cc1` gave T cell modulator 295.8, Glyco luc inh -7.0 and ALR H2O2 inh 4.1.
Screening O=C(NC(=S)NNC(=O)c1ccco1)c1ccc(F)cc1 returned T cell modulator 99.8, Glyco luc inh -0.1 and ALR H2O2 inh inconclusive.
`Oc1ccc(N2CCN(Cc3cc4c(cc3Br)OCCO4)CC2)cc1` gave T cell modulator 272.0, Glyco luc inh -1.4 and ALR H2O2 inh 92.1*.
Screening O=C(N/N=C1/CCSC1)c1cc(Br)ccc1O returned T cell modulator 215.8, Glyco luc inh 1.2 and ALR H2O2 inh 92.7*.

Bioassay records: PubChem BioAssay, several laboratories
